{"source": "paper PMC10582660", "about": "(Clinical and Translational Science, 2023)", "key": {"OCT2": {"molecular_target": "T1, OCT2 (Homo sapiens, UniProt O15244)", "T1 sequence (O15244 1-555)": "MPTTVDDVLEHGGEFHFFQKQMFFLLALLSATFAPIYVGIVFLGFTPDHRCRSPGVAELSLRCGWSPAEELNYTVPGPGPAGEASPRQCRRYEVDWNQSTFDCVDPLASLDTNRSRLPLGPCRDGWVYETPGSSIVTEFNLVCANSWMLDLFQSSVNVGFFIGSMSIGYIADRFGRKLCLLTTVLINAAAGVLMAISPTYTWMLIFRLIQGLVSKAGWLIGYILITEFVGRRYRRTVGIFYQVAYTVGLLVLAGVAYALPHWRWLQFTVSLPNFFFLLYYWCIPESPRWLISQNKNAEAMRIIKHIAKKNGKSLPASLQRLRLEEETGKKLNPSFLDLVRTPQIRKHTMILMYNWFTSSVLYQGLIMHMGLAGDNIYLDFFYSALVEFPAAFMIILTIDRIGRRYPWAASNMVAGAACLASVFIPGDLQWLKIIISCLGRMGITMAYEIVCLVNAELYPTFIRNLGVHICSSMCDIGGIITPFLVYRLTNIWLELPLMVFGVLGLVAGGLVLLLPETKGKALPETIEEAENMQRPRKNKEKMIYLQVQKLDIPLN", "assay": "Raloxifene as a substrate for uptake transporters", "type": "in vitro ADME", "conditions": "raloxifene 1, 10 μM, 2, 20 min, two‐fold cutoff", "in_short": "(§1)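 Uptake of test compound (1 and 10 μM, 2 and 20 min) measured in transporter-expressing HEK293 or MDCKII cells or inside-out membrane vesicles. Run with positive-control probe substrates and inhibitors, plus empty-vector or untransfected control cells. Fold-accumulation relative to control cells judged against a two-fold cutoff for substrate status.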"}, "[1]": {"type": "in vivo, human", "in_short": "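Open-label fixed-sequence crossover in 16 healthy adults (8 male, 8 female), arms ≥7 days apart, fasted from midnight. Oral 60 mg test compound tablet with 240 mL water at 50°C (baseline) or brewed green tea. Acute: tea (one bag, 240 mL water, 80°C, 3 min, cooled to 50°C) given with dose, then at 4 and 8 h. Chronic: tea three times daily for 4 days, then day 5 as acute.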"}, "OAT1": {"molecular_target": "T2, OAT1 (Homo sapiens, UniProt Q4U2R8)", "T2 sequence (Q4U2R8 1-563)": "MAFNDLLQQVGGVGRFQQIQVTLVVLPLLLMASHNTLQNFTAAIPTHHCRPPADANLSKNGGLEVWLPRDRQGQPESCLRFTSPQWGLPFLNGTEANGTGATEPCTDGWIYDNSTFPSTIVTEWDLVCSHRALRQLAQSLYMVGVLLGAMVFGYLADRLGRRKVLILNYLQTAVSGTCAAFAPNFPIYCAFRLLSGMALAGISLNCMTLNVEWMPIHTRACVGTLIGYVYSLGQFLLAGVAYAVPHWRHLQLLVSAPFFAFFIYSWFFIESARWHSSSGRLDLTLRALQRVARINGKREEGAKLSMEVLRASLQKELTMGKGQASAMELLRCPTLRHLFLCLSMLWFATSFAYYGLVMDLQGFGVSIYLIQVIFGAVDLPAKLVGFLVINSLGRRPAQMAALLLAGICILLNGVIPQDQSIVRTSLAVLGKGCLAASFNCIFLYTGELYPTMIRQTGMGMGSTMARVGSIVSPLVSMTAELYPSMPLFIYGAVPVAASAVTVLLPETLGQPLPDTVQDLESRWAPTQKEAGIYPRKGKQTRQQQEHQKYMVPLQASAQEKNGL", "assay": "Raloxifene as a substrate for uptake transporters", "type": "in vitro ADME", "conditions": "raloxifene 1, 10 μM, 2, 20 min, two‐fold cutoff", "in_short": "as §1"}, "[2]": {"assay": "Follow-up exploratory clinical study: plasma pharmacokinetics", "type": "in vivo, human", "conditions": "for Cmax / Tmax / AUC(0-t): both, human, plasma, oral; for AUC(0-t): AUC0–48h, geometric mean (CV%)", "in_short": "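Six healthy adults (3 male, 3 female) in sequential arms ≥7 days apart: oral test compound with water, then with acute brewed green tea, then tea alone. Plasma sampled 0–48 h at the main-study times. Analysed by UHPLC–MS/MS for parent and glucuronides. […] Green tea/baseline ratios on log-transformed data, paired two-tailed t-test.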"}, "[3]": {"assay": "Follow-up exploratory clinical study: raloxifene stool recovery", "type": "in vivo, human", "conditions": "for Raloxifene dose recovery0–48h in stool, geometric mean (CV%): stool 0 to 48 h relative to dose", "in_short": "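Stool collected within 48 h pre-dose and all movements 0–24 and 24–48 h post-dose (water vs acute green tea arms), held at −20°C. Blended with water (1:2.5 by weight), stored at −80°C. Methanol/0.1% formic acid extraction with internal standards. 1×, 10× and 100× dilutions dried, reconstituted, quantified by UHPLC–MS/MS (calibration 0.06–400 nM). Recovery 0–48 h expressed as % of administered dose.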"}, "NTCP": {"molecular_target": "T3, NTCP (Homo sapiens, UniProt Q14973)", "T3 sequence (Q14973 1-349)": "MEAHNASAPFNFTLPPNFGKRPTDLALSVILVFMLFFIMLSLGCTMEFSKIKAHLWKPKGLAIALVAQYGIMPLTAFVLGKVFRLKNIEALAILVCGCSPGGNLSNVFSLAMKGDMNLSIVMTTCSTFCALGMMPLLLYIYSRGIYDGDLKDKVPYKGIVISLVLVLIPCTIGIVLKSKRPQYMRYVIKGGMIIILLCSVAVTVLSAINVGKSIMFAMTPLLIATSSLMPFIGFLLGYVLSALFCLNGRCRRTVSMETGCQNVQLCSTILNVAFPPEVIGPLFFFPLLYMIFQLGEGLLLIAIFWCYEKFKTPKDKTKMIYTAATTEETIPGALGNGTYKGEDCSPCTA", "assay": "Raloxifene as a substrate for uptake transporters", "type": "in vitro ADME", "conditions": "raloxifene 1, 10 μM, 2, 20 min, two‐fold cutoff", "in_short": "as §1"}, "[4]": {"conditions": "upon acute and chronic green tea administration"}, "[5]": {"conditions": "follow-up study, acute green tea vs baseline"}}, "note": "Where “and” joins values, the source holds several entries; their conditions need not be identical. Equal entries are not always repeated. Where two headings read alike, the source gives them in different places."}
{"compound": "O=C(c1ccc(OCCN2CCCCC2)cc1)c1c(-c2ccc(O)cc2)sc2cc(O)ccc12", "note": "[Raloxifene, raloxifene, reference compound]", "values": [{"measurement": "fold‐accumulation", "setting": "OCT2", "value": "0.90–1.15"}, {"measurement": "AUC0–48h green tea/baseline ratio (90% CI)", "setting": "[1]; acute green tea vs baseline", "value": "0.53 (0.43–0.64)"}, {"measurement": "AUC0–96h green tea/baseline ratio (90% CI)", "setting": "[1]; acute green tea vs baseline", "value": "0.57 (0.46–0.70)"}, {"measurement": "Cmax,1 green tea/baseline ratio (90% CI)", "setting": "[1]; acute green tea vs baseline", "value": "0.37 (0.28–0.50)"}, {"measurement": "t 1/2 green tea/baseline ratio (90% CI)", "setting": "[1]; acute green tea vs baseline", "value": "0.95 (0.81–1.12)"}, {"measurement": "AUC0–96h green tea/baseline ratio (90% CI)", "setting": "[1]; acute green tea vs baseline, listed as raloxifene", "value": 0.57}, {"measurement": "geometric mean green tea/baseline raloxifene AUC0–96h ratio", "setting": "[1]; after both acute and chronic administration", "value": "~ 0.60"}, {"measurement": "half-life", "setting": "[1]; both, human, plasma, oral, geometric mean terminal half‐life, unchanged upon acute and chronic green tea administration", "value": "~24", "unit": "h"}, {"measurement": "Tmax", "setting": "[1]; both, human, plasma, oral, median t max,1, unchanged upon acute and chronic green tea administration", "value": "~2", "unit": "h"}, {"measurement": "AUC0–48h green tea/baseline ratio (90% CI)", "setting": "[1]; chronic green tea vs baseline", "value": "0.56 (0.43–0.72)"}, {"measurement": "AUC0–96h green tea/baseline ratio (90% CI)", "setting": "[1]; chronic green tea vs baseline", "value": "0.66 (0.54–0.81)"}, {"measurement": "Cmax,1 green tea/baseline ratio (90% CI)", "setting": "[1]; chronic green tea vs baseline", "value": "0.39 (0.24–0.64)"}, {"measurement": "t 1/2 green tea/baseline ratio (90% CI)", "setting": "[1]; chronic green tea vs baseline", "value": "0.89 (0.75–1.04)"}, {"measurement": "AUC0–96h green tea/baseline ratio (90% CI)", "setting": "[1]; chronic green tea vs baseline, listed as raloxifene", "value": 0.66}, {"measurement": "magnitude of the decrease in raloxifene AUC with green tea", "setting": "[1]; main study", "value": "~ 40%"}, {"measurement": "tolerability", "setting": "[1]; main study, 16 participants, no severe adverse events reported", "value": "well tolerated"}, {"measurement": "AUC0–48h ratio", "setting": "[1]; [4]", "value": "0.53–0.56"}, {"measurement": "Cmax,1 ratio", "setting": "[1]; [4]", "value": "0.37–0.39"}, {"measurement": "fold‐accumulation", "setting": "OAT1", "value": "0.72–0.91"}, {"measurement": "Cmax", "setting": "[2]", "value": 0.28, "unit": "nM"}, {"measurement": "Tmax", "setting": "[2]", "value": 1, "unit": "h"}, {"measurement": "Cmax", "setting": "[2]; 60 mg", "value": 0.32, "unit": "nM"}, {"measurement": "Tmax", "setting": "[2]; 60 mg", "value": 1.25, "unit": "h"}, {"measurement": "AUC(0-t)", "setting": "[2]; 60 mg, follow-up study, six healthy adults, baseline", "value": 8.25, "unit": "nM·h"}, {"measurement": "AUC(0-t)", "setting": "[2]; follow-up study, acute green tea", "value": 7.46, "unit": "nM·h"}, {"measurement": "AUC0–48h green tea/baseline ratio (90% CI)", "setting": "[2]; [5]", "value": "0.90 (0.77–1.03)"}, {"measurement": "Cmax,1 green tea/baseline ratio (90% CI)", "setting": "[2]; [5]", "value": "0.87 (0.72–1.07)"}, {"measurement": "magnitude of the decrease in raloxifene AUC with green tea", "setting": "[2]; follow‐up study", "value": 10, "unit": "%"}, {"measurement": "Raloxifene dose recovery0–48h green tea/baseline ratio (90% CI)", "setting": "[3]; acute green tea vs baseline", "value": "1.05 (0.45–2.43)"}, {"measurement": "Percentage change in raloxifene stool recovery", "setting": "[3]; baseline to acute green tea, individual participants", "value": "−70% and 440% and −80% and 300% and 10% and −14%"}, {"measurement": "Raloxifene stool recovery", "setting": "[3]; baseline, individual participants no. 8, 11, 12, 16, 17, 18", "value": "1.7% and 0.27% and 93.8% and 18.0% and 17.4% and 69.8%"}, {"measurement": "Raloxifene dose recovery0–48h in stool, geometric mean (CV%)", "setting": "[3]; acute green tea", "value": "10.6 (103) %"}, {"measurement": "Raloxifene dose recovery0–48h in stool, geometric mean (CV%)", "setting": "[3]; baseline", "value": "10.1 (115) %"}, {"measurement": "fold‐accumulation", "setting": "NTCP", "value": "1.14–1.33"}]}
